Test results: ChEMBL document CHEMBL1122841, “Structure-activity relationships among benextramine-related tetraamine disulfides at peripheral alpha-adrenoreceptors” (J Med Chem, 1985)

molecular target: Adrenergic receptor alpha; assay: Inhibitory activity against alpha adrenergic receptor in rat

| SMILES | IC50 [µM] |
| --- | --- |
| COc1ccccc1CNCCCCCCNCCSSCCNCCCCCCNCc1ccccc1OC [BENEXTRAMINE] | 4.02 |

molecular target: Adrenergic receptor alpha; assay: Inhibitory activity against alpha adrenergic receptor; type: protein assay

| SMILES | IC50 [µM] |
| --- | --- |
| c1c[nH]c(CNCCCCCCNCCSSCCNCCCCCCNCc2ccc[nH]2)c1 | 0.9 |

species on record: Rattus norvegicus; assay: Antimuscarinic activity against carbachol induced response in rat jejunum; type: functional
Procedure, shortened: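 Rat jejunum under 1.0 g tension in the same PSS, stabilised with submaximal agonist doses. Cumulative carbachol curves used about 3-fold steps and force-transducer recording. After about 15 min rest, antagonist (10–100 µM) was incubated 30 min and the curve repeated. Dose ratios were taken before and after a 30-min wash; mean ± SEM of 5–6 observations.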

| SMILES | Kb [µM] |
| --- | --- |
| COc1ccccc1CNCCCCCCNCCSSCCNCCCCCCNCc1ccccc1OC [BENEXTRAMINE] | 2.01 |
| c1c[nH]c(CNCCCCCCNCCSSCCNCCCCCCNCc2ccc[nH]2)c1 | 5.25 |

molecular target: Adrenergic receptor alpha (Rattus norvegicus) (UniProt P15823+P23944+P43140+P22086+P19328+P22909); assay: Antagonistic blocking activity at alpha adrenergic receptor by NE induced contractions of the epididymal portion of isolated rat vas deferens at the dose of 20 uM; type: functional, tissue-based; design: scale not given: the % may be the effect or the level left
Procedure, shortened: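 Epididymal portion of isolated rat vas deferens under 1.0 g tension in PSS (mM: NaCl 118, KCl 4.7, CaCl2 2.52, MgCl2 3.57, KH2PO4 1.54, NaHCO3 12.5, glucose 11.1). Antagonist at 20 µM for 30 min, then 30-min wash. Value is the percent decrease of maximum contraction to 100 µM NE versus control, mean ± SEM; n = 3–7.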

| SMILES | Activity [%] |
| --- | --- |
| O=[N+]([O-])c1cccc(CNCCCCCCNCCSSCCNCCCCCCNCc2cccc([N+](=O)[O-])c2)c1 | 49 |
| c1cncc(CNCCCCCCNCCSSCCNCCCCCCNCc2cccnc2)c1 | 13 |
| CS(=O)(=O)c1ccccc1CNCCCCCCNCCSSCCNCCCCCCNCc1ccccc1S(C)(=O)=O | 35 |
| Brc1ccccc1CNCCCCCCNCCSSCCNCCCCCCNCc1ccccc1Br | 58 |
| COc1ccccc1CNCCCCCCNCCSSCCNCCCCCCNCc1ccccc1OC [BENEXTRAMINE] | 100 |
| Clc1ccc(CNCCCCCCNCCSSCCNCCCCCCNCc2ccc(Cl)cc2)cc1 | 50 |
| Cn1cccc1CNCCCCCCNCCSSCCNCCCCCCNCc1cccn1C | 100 |
| Clc1ccc(CNCCCCCCNCCSSCCNCCCCCCNCc2ccc(Cl)cc2Cl)c(Cl)c1 | 54 |
| COc1cc(CNCCCCCCNCCSSCCNCCCCCCNCc2cc(OC)c(OC)cc2[N+](=O)[O-])c([N+](=O)[O-])cc1OC | 47 |
| O=[N+]([O-])c1c(CNCCCCCCNCCSSCCNCCCCCCNCc2ccc(O)c(O)c2[N+](=O)[O-])ccc(O)c1O | 17 |
| Fc1cccc(CNCCCCCCNCCSSCCNCCCCCCNCc2cccc(F)c2)c1 | 73 |
| Clc1cccc(CNCCCCCCNCCSSCCNCCCCCCNCc2cccc(Cl)c2)c1 | 46 |
| c1cc(CNCCCCCCNCCSSCCNCCCCCCNCc2ccsc2)cs1 | 17 |
| Brc1ccc(CNCCCCCCNCCSSCCNCCCCCCNCc2ccc(Br)cc2)cc1 | 34 |
| O=[N+]([O-])c1ccc(CNCCCCCCNCCSSCCNCCCCCCNCc2ccc([N+](=O)[O-])cc2)cc1 | 41 |
| c1ccc2c(CNCCCCCCNCCSSCCNCCCCCCNCc3cccc4ccccc34)cccc2c1 | 22 |
| O=[N+]([O-])c1cc(O)c(O)cc1CNCCCCCCNCCSSCCNCCCCCCNCc1cc(O)c(O)cc1[N+](=O)[O-] | 99 |
| c1ccc(CNCCCCCCNCCSSCCNCCCCCCNCc2ccccn2)nc1 | 78 |

| SMILES | Activity [%] |
| --- | --- |
| c1cc(CNCCCCCCNCCSSCCNCCCCCCNCc2ccncc2)ccn1 | 11 |
| COc1c(C)cccc1CNCCCCCCNCCSSCCNCCCCCCNCc1cccc(C)c1OC | 59 |
| Fc1ccc(CNCCCCCCNCCSSCCNCCCCCCNCc2ccc(F)cc2)cc1 | 100 |
| c1ccc2ncc(CNCCCCCCNCCSSCCNCCCCCCNCc3cnc4ccccc4c3)cc2c1 | 36 |
| Brc1cccc(CNCCCCCCNCCSSCCNCCCCCCNCc2cccc(Br)c2)c1 | 58 |
| COc1cccc([N+](=O)[O-])c1CNCCCCCCNCCSSCCNCCCCCCNCc1c(OC)cccc1[N+](=O)[O-] | 42 |
| Fc1ccccc1CNCCCCCCNCCSSCCNCCCCCCNCc1ccccc1F | 55 |
| Cc1ccc(CNCCCCCCNCCSSCCNCCCCCCNCc2ccc(C)o2)o1 | 100 |
| c1csc(CNCCCCCCNCCSSCCNCCCCCCNCc2cccs2)c1 | 80 |
| c1c[nH]c(CNCCCCCCNCCSSCCNCCCCCCNCc2ccc[nH]2)c1 | 100 |
| Clc1cc(Cl)cc(CNCCCCCCNCCSSCCNCCCCCCNCc2cc(Cl)cc(Cl)c2)c1 | 44 |
| c1ccc2c(CNCCCCCCNCCSSCCNCCCCCCNCc3ccnc4ccccc34)ccnc2c1 | 32 |
| O=[N+]([O-])c1ccccc1CNCCCCCCNCCSSCCNCCCCCCNCc1ccccc1[N+](=O)[O-] | 51 |
| Clc1ccc(CNCCCCCCNCCSSCCNCCCCCCNCc2ccc(Cl)c(Cl)c2)cc1Cl | 39 |
| c1ccc2cc(CNCCCCCCNCCSSCCNCCCCCCNCc3ccc4ccccc4c3)ccc2c1 | 27 |
| COc1ccc(CNCCCCCCNCCSSCCNCCCCCCNCc2ccc(OC)c(OC)c2[N+](=O)[O-])c([N+](=O)[O-])c1OC | 27 |
| c1coc(CNCCCCCCNCCSSCCNCCCCCCNCc2ccco2)c1 | 100 |
| CSc1ccccc1CNCCCCCCNCCSSCCNCCCCCCNCc1ccccc1SC | 66 |
